This is an account of results in ChEMBL document CHEMBL1126627, “Synthesis and anti-HIV evaluation of D4T and D4T 5'-monophosphate prodrugs” (J Med Chem, 1993).

Data set [1] concerns CEM-c113. Put plainly: Effective concentration that reduces HIV-induced cytopathic effect by 50% was determined by MTT assay. Particulars: Homo sapiens. The format is functional, cell-based. In a few lines: (§1)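 CEM-Cl13 T-lymphoblastoid cells in RPMI 1640 with 5% heat-inactivated FCS at 37 °C, 5% CO2. Wells seeded with 10000 cells and given compound dilutions in triplicate (DMF stock diluted in water, at most 0.1% DMF final). Infected with HIV-1 LAV-Bru cell-free supernatant at 50-250 times the minimal infecting dose, cultured 7 days. MTT viability read at 540 nm. EC50 is the dose giving 50% protection from CPE. SI is IC50/EC50.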

For data set [2], the system named is CEM-c113. Put plainly: Antiviral activity measured in lymphocytic cell line (CEM-C113) infected with HIV-1 cell free supernatants. The format is functional, cell-based. The following applies: Homo sapiens. In a few lines:
as §1

Data set [3] in a line: Half-life estimated in human plasma. The format is ADME. Put shortly: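 Compounds incubated in human plasma. Breakdown followed by TLC separation, and half-life estimated from this.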
Data set [4] in a line: Selectivity index expressed as ratio of IC50 (CEM-C113) to EC50 from MTT assay. The format is functional. In a few lines: as §1
For data set [5], the target named is Human immunodeficiency virus type 1 reverse transcriptase (Human immunodeficiency virus 1) (UniProt Q72547). Description: Selectivity index expressed as ratio of IC50 (CEM-C113) to EC50 from RT assay. In a few lines: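 HIV-1 LAV-Bru cell-free supernatant used to infect CEM-Cl13 cells (10000/well, triplicate compound dilutions, 7-day culture). EC50 is 50% reduction of RT activity. SI is the ratio of the mock-infected MTT IC50 to this EC50.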

Data set [6] in a line: Selectivity index expressed as ratio of IC50 (CEM-C113) to EC50 from MTT assay; inactive. The format is functional. Put shortly: as §1

SMILES strings stand for the structures. The source made the active and inactive calls. No cut-off for these calls is given here.

In turn, `CCCCCCCCCCCCCCCCOC(=O)OCC1C=CC(n2cc(C)c(=O)[nH]c2=O)O1` (centres undefined) had an EC50 in data set [1] of 0.3 µM. The same compound registered an IC50 in data set [2] of over 20 µM. For the same compound, in data set [3], the half-life is over 24 h. Moreover, the Selectivity index in data set [4] was over 66.

In data set [1], `Cc1cn(C2C=CC(COP(=O)(OCCC#N)OCC3C=CC(n4cc(C)c(=O)[nH]c4=O)O3)O2)c(=O)[nH]c1=O` (centres undefined) yielded a concentration giving a half-maximal response (EC50) of 1 µM. This compound yielded a half-inhibitory concentration (IC50) in data set [2] of 17 µM. The half-life in data set [3] was 12 h. Also, in data set [4], the Selectivity index was found to be 17.

In the case of `Cc1cn([C@H]2C[C@H](N=[N+]=[N-])[C@@H](CO)O2)c(=O)[nH]c1=O` [ZIDOVUDINE], the Selectivity index in data set [5] stood at 2000; in data set [4], 3330. The concentration for a half-maximal effect (EC50) in data set [1] worked out at 0.006 µM. The same compound came in with an IC50 in data set [2] of 20 µM.

With `Cc1cn(C2C=CC(COP(=O)(O)OCC3C=CC(n4cc(C)c(=O)[nH]c4=O)O3)O2)c(=O)[nH]c1=O` (centres undefined), the Selectivity index in data set [5] amounted to 2000; in data set [4], 5000. In addition, the response in data set [1] was half-maximal at 0.02 µM (EC50). This compound returned an IC50 in data set [2] of 100 µM. Besides, the half-life in data set [3] was over 24 h.

On to `CCCCCCCCCCCCCCCCNC(=O)OCC1C=CC(n2cc(C)c(=O)[nH]c2=O)O1` (centres undefined), for which the EC50 in data set [1] is over 20 µM. Also, the Selectivity index result in data set [6] is “inactive”. Also, the IC50 in data set [2] is over 20 µM. Further, in data set [3], the half-life was over 24 h.

`CCCCCCCCCCCCCCCCOP(=O)(OCCC#N)OCC1C=CC(n2cc(C)c(=O)[nH]c2=O)O1` (centres undefined) returned an EC50 in data set [1] of 4.3 µM. This compound displayed an IC50 in data set [2] of 17 µM. The half-life in data set [3] is 12 h. The Selectivity index in data set [4] is 4.

For `CCCCCCCCCCCCCCCC(=O)OCC1C=CC(n2cc(C)c(=O)[nH]c2=O)O1` (centres undefined), the values for the Selectivity index in data set [5] and in data set [4] were 50 and 40, respectively. The same compound showed an EC50 in data set [1] of 0.1 µM. This compound also displayed a half-maximal inhibitory concentration (IC50) in data set [2] of 4 µM. Besides, in data set [3], the half-life is 4 h.

Turning to `Cc1cn([C@H]2C=C[C@@H](CO)O2)c(=O)[nH]c1=O` [STAVUDINE], the Selectivity index in data set [5] is 200; in data set [4], 125. The compound also gave an EC50 in data set [1] of 0.08 µM. Inhibition in data set [2] was half-maximal at 10 µM (IC50).

As to `CCCCCCCCCCCCCCCCOP(=O)(O)OCC1C=CC(n2cc(C)c(=O)[nH]c2=O)O1` (centres undefined), the Selectivity index in data set [5] stood at 50; in data set [4], 83. The concentration giving a half-maximal response (EC50) in data set [1] was found to be 0.12 µM. In data set [2], this compound displayed a 50% inhibitory concentration (IC50) of 10 µM. The half-life in data set [3] is over 24 h.
